Bioassay records: PubChem, several laboratories
This is a sample that favours compounds with a hit; in the whole collection about 2.3% have one here.
ARFGAP1 inhibitor: inhibitors of rat ARFGAP1; Q62848; Arfgap1-stimulated ARF1 GTP hydrolysis, GDP FP detection; inhibition, % at 16.5 µM; actives 0.26% (n = 360,000); AID 651572;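 active = inhibition above a per-plate limit, mean inhibition of low control wells plus 3 SD, cut at about 25% in these data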
Target sequence (Q62848 1-136 limits assumed): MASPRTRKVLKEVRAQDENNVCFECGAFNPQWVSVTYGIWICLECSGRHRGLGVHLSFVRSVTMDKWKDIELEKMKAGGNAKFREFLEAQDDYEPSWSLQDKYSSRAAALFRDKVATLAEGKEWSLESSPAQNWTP
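Material – truncated rat Arfgap1 GAP domain · Buffer or medium – HEPES-based buffer, pH 7.5 · Reagent – human ARF1(Δ1-17)-GTP substrate · Dosing – 16.5 µM single point, 1.26% DMSO · Schedule – GTP hydrolysis reaction 2 h at 25 °C · Technique – GDP detection by fluorescence polarization · Benchmarks – No-Arfgap1 wells (100%) versus DMSO full-reaction wells (0%) · Repeats – single replicate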
ASAP1 GAP inh: inhibitors of human ASAP1 ArfGAP activity; actives 0.19% (n = 360,000); ASAP1-stimulated ARF1 GTP hydrolysis, GDP FP detection; inhibition, % at 16.5 µM; Q9ULH1; AID 624377; in the data active = inhibition above about 25%
Target sequence (Q9ULH1 325-724 limits assumed): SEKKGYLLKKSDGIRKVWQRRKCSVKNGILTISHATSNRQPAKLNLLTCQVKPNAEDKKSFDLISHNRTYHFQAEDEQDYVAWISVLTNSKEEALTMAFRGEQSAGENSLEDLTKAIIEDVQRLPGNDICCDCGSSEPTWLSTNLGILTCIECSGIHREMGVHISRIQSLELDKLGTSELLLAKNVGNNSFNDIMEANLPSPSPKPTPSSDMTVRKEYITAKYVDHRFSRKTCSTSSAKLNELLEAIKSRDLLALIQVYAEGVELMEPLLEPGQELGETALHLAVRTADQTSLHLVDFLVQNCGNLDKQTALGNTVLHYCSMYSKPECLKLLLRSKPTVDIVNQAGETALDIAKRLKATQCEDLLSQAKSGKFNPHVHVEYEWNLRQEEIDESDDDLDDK
SKKanGAS inh: blocks kanamycin growth of S. pyogenes SKKanGAS strain. BacTiter-Glo, 6 h. inhibition, % at 7.5 µM. actives 1.3% (n = 300,000). AID 1662;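 active = mean replicate score, as percent of positive control median, at least 50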;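 note: strain carries kanamycin resistance gene driven by streptokinase promoter and grows in 40 µg/ml kanamycin; loss of luminescence reflects streptokinase promoter inhibition or plain growth inhibition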
HGIII-sPLA2 inh: Inhibits HGIII-sPLA2 liposome hydrolysis, primary screen; QFRET BODIPY PC-A2 liposome hydrolysis, fluorescence; AID 743126; actives 0.56% (n = 370,000); Q9NZ20; inhibition, % at 12.2 µM;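 active = inhibition above mean plus 3 SD of compounds lying within the high and low control bounds, cut at about 19% in these data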
Calb FLC: affects C. albicans growth with fluconazole; growth inhibition, % (concentration not given with the values); actives 0.57% (n = 300,000); C. albicans CaCi-2 + fluconazole, Alamar Blue growth, 48 h;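 active = growth inhibition above about 58% in most replicates, limit read from the data, passing the limit was not always enough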;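 note: all wells also contain fluconazole at 8 µg/ml as a sub-toxic cotreatment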
hGIII sPLA2 conf: human GIII-sPLA2 inhibition, confirmation. shares compounds with HGIII-sPLA2 inh. recombinant hGIII-sPLA2, BODIPY PC-A2 QFRET fluorescence. inhibition, % at 12.2 µM. actives 34% (n = 2,000). AID 743280;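 active = mean inhibition across triplicates above the hit cutoff set in the earlier primary screen, cut at about 19% in these data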
BODIPY interf: counter-screen for HGIII-sPLA2 inhibitors: 535nm fluorescence interference; BODIPY FL product fluorescence interference, QFRET; shares compounds with HGIII-sPLA2 inh; inhibition, % at 12.2 µM; actives 8.5% (n = 2,000);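 active = average inhibition above the solvent-only control mean plus 3 SD, cut at about 6% in these data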
BODIPY interf DR: counter-screen for HGIII-sPLA2 inhibitors: 535nm fluorescence interference, dose response; IC50, µM; BODIPY FL product fluorescence interference, cell-free; 240 tested, under 10 active; shares compounds with HGIII-sPLA2 inh;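 active = IC50 at or below 10 µM; inactive = IC50 above 10 µM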
Each line names hits and unclear results; the compound was inactive in the other large screens (follow-up assays come after a bar, where shown).

CCCCC(=O)NC(c1ccc(Cl)cc1Cl)c1ccc2cccnc2c1O (stereo unspecified)	SKKanGAS inh 92, HGIII-sPLA2 inh 21, Calb FLC 96 | hGIII sPLA2 conf 30 | BODIPY interf inactive
CCOc1ccccc1-c1cc(C(=O)N/N=C/c2cccnc2)c2ccccc2n1	none
CC1(c2nnnn2C2CCCCC2)CCCC(=O)N1CCc1ccc(O)cc1 (stereo unspecified)	none (no result: ARFGAP1 inhibitor, ASAP1 GAP inh, SKKanGAS inh, Calb FLC)
CCC(=O)Nc1ccc2c(c1)C(=O)N(C)[C@@H]1CC[C@@H](CC(=O)NCCN3CCCCC3)O[C@H]1CO2	HGIII-sPLA2 inh 20.6 (no result: ARFGAP1 inhibitor, ASAP1 GAP inh, SKKanGAS inh, Calb FLC) | hGIII sPLA2 conf inactive | BODIPY interf inactive
COc1ccc2nc(Nc3ccccc3OC)sc2c1	none
COC(=O)c1cc(Cl)ccc1NCC(N)c1ccccc1 (stereo unspecified)	HGIII-sPLA2 inh 20 (no result: SKKanGAS inh, Calb FLC) | hGIII sPLA2 conf inactive | BODIPY interf inactive
CC1CCCN(C(=S)Nc2ccc3nc4n(c(=O)c3c2)CCCCC4)C1 (stereo unspecified)	HGIII-sPLA2 inh 26.6 | hGIII sPLA2 conf inactive | BODIPY interf inactive
CC1(C)CC(=O)C=C(Nc2ccccc2NC(=O)c2cc(F)cc(F)c2)C1	none (no result: ARFGAP1 inhibitor, ASAP1 GAP inh, SKKanGAS inh, Calb FLC)
CC(C)C[C@@H]1COc2cc(NCCCN3CCOCC3)ccc2S(=O)(=O)N1	none (no result: SKKanGAS inh, Calb FLC)
OCc1cccc(-c2csc(C(O)c3ccccc3)n2)c1 (stereo unspecified)	none (no result: SKKanGAS inh, Calb FLC)
CCCCCn1c(SCCc2ccccc2)nc2c1c(=O)[nH]c(=O)n2C	none
Cc1ccc(C(=O)Oc2coc(CSc3ncccn3)cc2=O)cc1[N+](=O)[O-]	none (no result: ARFGAP1 inhibitor, ASAP1 GAP inh, SKKanGAS inh, Calb FLC)
O=C(NC(=S)Nc1ccc(CN2CCOCC2)cc1)c1cccc([N+](=O)[O-])c1	HGIII-sPLA2 inh 19 | hGIII sPLA2 conf inactive | BODIPY interf inactive
CCCn1nnc(NC(=O)c2ccc(OCC)c(Cl)c2)n1	HGIII-sPLA2 inh 24 | hGIII sPLA2 conf inactive | BODIPY interf inactive
O=C(NNC(=O)C1CCN(S(=O)(=O)c2ccc(Cl)cc2)CC1)c1ccccc1O	HGIII-sPLA2 inh 21 (no result: Calb FLC) | hGIII sPLA2 conf inactive | BODIPY interf inactive
CN1CCN(C(c2ccccc2)c2ccc(Cl)cc2)CC1 (stereo unspecified)	none (no result: SKKanGAS inh, Calb FLC)
Cc1ccccc1OCC(=O)NNC(=S)NC(=O)c1ccccc1[N+](=O)[O-]	HGIII-sPLA2 inh 23 | hGIII sPLA2 conf 28 | BODIPY interf inactive | BODIPY interf DR inactive
CC(C)CSC1=NSC2=NC(=O)/C(=C\c3cccs3)C(=N)N12	none
O=S(=O)(NNc1nccc(C(F)(F)F)n1)c1cccc(Cl)c1Cl	HGIII-sPLA2 inh 58 | hGIII sPLA2 conf 84 | BODIPY interf 88
Cc1ccc(NNC(=O)c2ccc(Cl)cc2)nn1	HGIII-sPLA2 inh 47 | hGIII sPLA2 conf 73 | BODIPY interf 74
COC(=O)CC1CCc2cc(C)cc(C(=O)CC(C)C)c2O1 (stereo unspecified)	none (no result: ARFGAP1 inhibitor, ASAP1 GAP inh, SKKanGAS inh, Calb FLC)
CC(=O)Nc1cccc(NC(=O)c2cccc(-c3ccc(O)cc3)c2)c1	none
O=C(NNc1nc(-c2ccc(Br)cc2)cs1)c1ccco1	HGIII-sPLA2 inh 46 | hGIII sPLA2 conf 45 | BODIPY interf 12
Fc1ccccc1-c1nc(N2CCCCC2)c2ccccc2n1	HGIII-sPLA2 inh 21 | hGIII sPLA2 conf inactive | BODIPY interf inactive
CC(C)C(=O)NC(c1ccc(Cl)cc1Cl)c1ccc2cccnc2c1O (stereo unspecified)	SKKanGAS inh 81, HGIII-sPLA2 inh 25 | hGIII sPLA2 conf 32 | BODIPY interf inactive
S=c1[nH]nc(-c2ccccc2Br)n1Cc1ccccc1	HGIII-sPLA2 inh 26.2 | hGIII sPLA2 conf inactive | BODIPY interf inactive
CCCCN(C)C(=O)c1ccc(Nc2nc(C(N)COCc3ccccc3)cs2)nc1 (stereo unspecified)	none (no result: SKKanGAS inh, Calb FLC)
O=C(NNc1nc2ccc(Cl)cc2s1)c1cc(-c2cccs2)nc2ccccc12	SKKanGAS inh 88, HGIII-sPLA2 inh 28, Calb FLC 86 | hGIII sPLA2 conf 35 | BODIPY interf 13
